In general, IC50 refers to the concentration needed to halve the response being measured.

Data set [1] relates to HeLa. Nature of the data set: Antiproliferative activity against human HeLa cells assessed as reduction in cell viability incubated for 12 hrs by MTT assay. The class given is functional, cell-based. The essentials: (§1)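 MTT viability assay in HeLa cancer cells, with the test agent alone (0 Gy) or combined with 4 Gy X-rays. IC50 values are in μM. Sensitivity enhancement ratio = IC50(0 Gy)/IC50(4 Gy).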

The subject of data set [2] is HeLa. Nature of the data set: Antiproliferative activity against human HeLa cells assessed as reduction in cell viability preincubated for 12 hrs followed by 4 Gy irradiation and measured after 60 hrs by MTT assay. The class given is functional, cell-based. The following applies: light or radiation study. The essentials: as §1
On the technique in general: Tetrazolium dyes change colour on reduction, which living cells bring about.

A short description of data set [3]: Cytotoxicity against human Ect1 cells assessed as reduction in cell viability by MTT assay. The class given is cell-based. In short, it runs like this: (§2)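 MTT viability assay in Ect1/E6E7 normal ectocervical epithelial cells, with the test agent alone (0 Gy) or combined with 4 Gy X-rays. IC50 values are in μM.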
Data set [4] can be described thus: Cytotoxicity against human Ect1 cells assessed as reduction in cell viability in presence of 4 Gy irradiation by MTT assay. The class given is cell-based. The note with it: light or radiation study. The essentials:
as §2

Data set [5] deals with HeLa. Kind of data set: Ratio of IC50 for antiproliferative activity against human HeLa cells assessed as reduction in cell viability incubated for 12 hrs to IC50 for antiproliferative activity against human HeLa cells assessed as reduction in cell viability preincubated for 12 hrs followed by 4 Gy irradiation and measured after 60 hrs by MTT assay. It counts as functional. In short, it runs like this:
as §1

Data set [6] concerns the target T1, Dihydrofolate reductase (Homo sapiens, UniProt P00374).
T1 sequence (P00374 whole entry): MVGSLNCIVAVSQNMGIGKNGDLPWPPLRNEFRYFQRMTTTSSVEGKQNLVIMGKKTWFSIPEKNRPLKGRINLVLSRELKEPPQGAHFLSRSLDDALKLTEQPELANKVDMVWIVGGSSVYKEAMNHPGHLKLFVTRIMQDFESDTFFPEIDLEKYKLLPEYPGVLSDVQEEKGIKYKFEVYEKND
Kind of data set: Inhibition of recombinant human DHFR using dihydrofolate as substrate in presence of NADPH.

Data set [7] is described as follows: Ratio of IC50 for cytotoxicity against human Ect1 cells assessed as reduction in cell viability by MTT assay to cytotoxicity against human Ect1 cells assessed as reduction in cell viability in presence of 4 Gy irradiation by MTT assay. It counts as cell-based. The following applies: read-out: Ratio IC50. The essentials:
(§3)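 MTT viability assay on Ect1/E6E7 normal ectocervical cells and HeLa cells, with 0 or 4 Gy X-rays. SER = IC50(0 Gy)/IC50(4 Gy) in the same line; safe index SI4 = IC50 Ect1/E6E7 + 4 Gy divided by IC50 HeLa + 4 Gy.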

Data set [8] can be described thus: Safety index, ratio of IC50 for cytotoxicity against human Ect1 cells assessed as reduction in cell viability to IC50 for antiproliferative activity against human HeLa cells assessed as reduction in cell viability incubated for 12 hrs by MTT assay. It counts as toxicity, cell-based. The following applies: Ect1 cells versus HeLa cells, read-out: Ratio IC50. The essentials: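 Safe index SI0 from MTT assay without irradiation: IC50 in Ect1/E6E7 normal ectocervical cells divided by IC50 in HeLa cells.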

The nature of data set [9]: Safety index, ratio of IC50 for cytotoxicity against human Ect1/E6E7 cells assessed as reduction in cell viability in presence of 4 Gy irradiation by MTT assay to antiproliferative activity against human HeLa cells assessed as reduction in cell viability preincubated for 12 hrs followed by 4 Gy irradiation and measured after 60 hrs by MTT assay. It counts as toxicity, cell-based. The following applies: Ect1/E6E7 cells versus HeLa cells, read-out: Ratio IC50. The essentials: as §3

Consider `CN(Cc1cnc2nc(N)nc(N)c2n1)c1ccc(C(=O)N[C@@H](CCC(=O)O)C(=O)O)cc1` [METHOTREXATE], for which the concentration for half-maximal inhibition (IC50) in [1] came to 1.5 µM; in [2] it was 0.82 µM; in data set [3], 2.9 µM; in [4], 1.8 µM.
As to `Nc1nc(N)c2nc(-c3ccccc3)c(-c3ccccc3)nc2n1`, the IC50 was 32.6 µM in data set [1], 14.8 µM in [2], 59.3 µM in [3] and 38.1 µM in data set [4].
`Nc1nc(N)c2nc(-c3ccco3)c(-c3ccco3)nc2n1`: the half-maximal inhibitory concentration (IC50) came to 24.5 µM in data set [1]; 14.6 µM in data set [2]; 40.1 µM in [3]; 10.4 µM in data set [6]; 19.8 µM in data set [4]. Also, the “Ratio IC50” value in data set [5] came out at 1.7. Besides, the selectivity ratio in [7] is 2. Also, in data set [8], the selectivity ratio at 12 h came out at 1.6. For the same compound, in data set [9], the selectivity ratio at 60 h came out at 1.4.
As for `Nc1nc(N)c2nc3c4ccccc4c4ccccc4c3nc2n1`, the IC50 in data set [1] was over 80 µM; in data set [2] it was over 80 µM; in data set [3], over 80 µM; in data set [6] it was over 50 µM; in [4], over 80 µM.
As to `Nc1nc(N)c2nc(-c3cccs3)c(-c3cccs3)nc2n1`, the IC50 turned out to be 4.6 µM in data set [1]; 2.3 µM in [2]; 10.9 µM in data set [3]; 1.43 µM in data set [6]; 5.3 µM in [4]. Also, the “Ratio IC50” value in data set [5] came out at 2. Moreover, the selectivity ratio in data set [7] was determined as 2.1. Besides, the selectivity ratio at 12 h in data set [8] was determined as 2.5. Further, in data set [9], the selectivity ratio at 60 h amounted to 2.3.
With `Nc1nc(N)c2nc3c4cccnc4c4ncccc4c3nc2n1`, the IC50 was 9.8 µM in [1]; 6.3 µM in data set [2]; 20 µM in [3]; 5.8 µM in data set [6]; 13.9 µM in data set [4]. Moreover, the “Ratio IC50” value in [5] turned out to be 1.6. Moreover, the selectivity ratio in [7] is 1.4. Besides, the selectivity ratio at 12 h in data set [8] amounted to 2. Moreover, in data set [9], the selectivity ratio at 60 h came out at 2.2.
